pKi: −log10 of the molar value.
Key:
[1] = biological target: Kappa-type opioid receptor (Cavia porcellus) (UniProt P41144); test: Opioid antagonist potency towards opioid receptor kappa 1 determined in guinea pig ileum preparation; type: functional, tissue-based
How it was run: (§1)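 Electrically stimulated guinea pig ileal longitudinal muscle. Antagonist at 100 nM unless noted (some at 20 nM) was preincubated 15 min, then concentration-response curves to κ agonist ethylketazocine or µ agonist morphine were run with and without antagonist in the same tissue. IC50 ratio taken from the curves; Ke = [antagonist]/(IC50 ratio − 1). Mean ± SEM, n in parentheses.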

[2] = biological target: T1, Kappa-type opioid receptor (Rattus norvegicus, UniProt P34975); test: Effect on binding to wild-type opioid receptor kappa 1 using [3H]diprenorphine in transiently expressed […] HEK293 cells; type: cell-based
How it was run: (§2)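 Run in 25 mM HEPES pH 7.4 for 90 min at room temperature, filtered and scintillation counted. Nonspecific binding defined with 10 µM naltrexone. Ki from IC50 by Cheng-Prusoff, mean ± SE of three experiments in duplicate.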

[3] = biological target: Kappa-type opioid receptor (Cavia porcellus) (UniProt P41144); conditions: Ileum, 20 nM
[4] = biological target: Delta-type opioid receptor (Mus musculus) (UniProt P32300); test: Opioid antagonist potency, determined in mouse vas deferens (MVD) preparation, using DADLE (delta-opioid) as agonist, expressed as IC50 ratio; type: functional
How it was run: (§3)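 Electrically stimulated mouse vas deferens. Antagonist, normally 100 nM, preincubated 15 min before concentration-response curves to δ agonist DADLE, obtained with and without antagonist in the same preparation. IC50 ratio from the curves; Ke = [antagonist]/(IC50 ratio − 1), not computed when ratio <1. Mean ± SEM.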

[5] = biological target: Mu-type opioid receptor (Cavia porcellus) (UniProt P97266); conditions: Ileum, 20 nM
[6] = biological target: Kappa-type opioid receptor (Cavia porcellus) (UniProt P41144); test: Opioid antagonist potency, determined in the guinea pig ileum (GPI) preparation, by employing EK (kappa-opioid) as agonist, expressed as IC50 ratio; type: functional, tissue-based; how it was run: as §1
[7] = biological target: Delta-type opioid receptor (Mus musculus) (UniProt P32300); test: Opioid antagonist potency, determined in mouse vas deferens (MVD) preparation, using DADLE (delta-opioid) as agonist (Ke=antagonist/IC50 ratio -1); type: functional; how it was run: as §3
[8] = biological target: Kappa-type opioid receptor (Rattus norvegicus, UniProt P34975, E297A); test: Effect on binding to kappa(Glu297Ala) opioid receptor, using [3H]diprenorphine in transiently expressed […] HEK293 cells; type: cell-based
How it was run: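 Rat κ receptor carrying the Glu297Ala mutation, subcloned in pcDNA3, was transiently expressed in HEK-293 cells by calcium phosphate transfection. Ki was derived by Cheng-Prusoff.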

[9] = biological target: Mu-type opioid receptor (Cavia porcellus) (UniProt P97266); test: Opioid antagonist potency, determined in guinea pig ileum (GPI) preparation, using morphine (mu-opioid) as agonist, expressed as IC50 ratio; type: functional, tissue-based
How it was run: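 Morphine concentration-response curves in electrically stimulated guinea pig ileal longitudinal muscle, run with and without antagonist (100 nM unless noted, 15 min preincubation) in the same preparation. Result expressed as the IC50 ratio of agonist with versus without antagonist.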

[10] = biological target: Mu-type opioid receptor (Cavia porcellus) (UniProt P97266); test: Opioid antagonist potency, determined in guinea pig ileum (GPI) preparation, using morphine (mu-opioid) as agonist (Ke=antagonist/IC50 ratio -1); type: functional, tissue-based; how it was run: as §1
[11] = biological target: T1, Kappa-type opioid receptor; test: Binding affinity towards rat opioid receptor kappa 1 was determined using [3H]diprenorphine radioligand; how it was run: as §2
Mu-type opioid receptor = Mu-type opioid receptor (Rattus norvegicus, UniProt P33535); test: Binding affinity towards rat mu-opioid receptor was determined using [3H]diprenorphine as radioligand; how it was run: as §2
[12] = biological target: Delta-type opioid receptor (Mus musculus, UniProt P32300); test: Binding affinity towards mouse delta-opioid receptor was determined using [3H]diprenorphine as radioligand; how it was run: as §2
Delta-type opioid receptor, sequence (P32300 whole entry): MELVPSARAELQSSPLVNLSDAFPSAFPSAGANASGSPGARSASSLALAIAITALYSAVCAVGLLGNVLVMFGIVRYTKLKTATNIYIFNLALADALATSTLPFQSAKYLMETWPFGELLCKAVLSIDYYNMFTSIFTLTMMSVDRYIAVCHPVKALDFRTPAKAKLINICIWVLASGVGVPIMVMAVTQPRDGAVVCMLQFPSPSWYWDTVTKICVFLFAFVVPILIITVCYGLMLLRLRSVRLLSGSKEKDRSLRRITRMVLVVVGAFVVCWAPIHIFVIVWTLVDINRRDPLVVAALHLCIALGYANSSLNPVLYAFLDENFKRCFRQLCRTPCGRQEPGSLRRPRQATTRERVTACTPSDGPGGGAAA

Kappa-type opioid receptor (Cavia porcellus), sequence (P41144 whole entry): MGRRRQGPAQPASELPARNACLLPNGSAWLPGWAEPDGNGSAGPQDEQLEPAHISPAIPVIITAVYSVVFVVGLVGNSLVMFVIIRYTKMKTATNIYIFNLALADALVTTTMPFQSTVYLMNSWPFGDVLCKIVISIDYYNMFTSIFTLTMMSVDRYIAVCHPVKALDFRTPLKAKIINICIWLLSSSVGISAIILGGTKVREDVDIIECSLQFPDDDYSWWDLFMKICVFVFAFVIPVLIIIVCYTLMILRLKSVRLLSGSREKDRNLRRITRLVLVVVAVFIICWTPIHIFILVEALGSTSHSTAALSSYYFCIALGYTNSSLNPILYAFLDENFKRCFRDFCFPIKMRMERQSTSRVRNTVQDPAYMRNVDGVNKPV
T1 sequence (P34975 whole entry): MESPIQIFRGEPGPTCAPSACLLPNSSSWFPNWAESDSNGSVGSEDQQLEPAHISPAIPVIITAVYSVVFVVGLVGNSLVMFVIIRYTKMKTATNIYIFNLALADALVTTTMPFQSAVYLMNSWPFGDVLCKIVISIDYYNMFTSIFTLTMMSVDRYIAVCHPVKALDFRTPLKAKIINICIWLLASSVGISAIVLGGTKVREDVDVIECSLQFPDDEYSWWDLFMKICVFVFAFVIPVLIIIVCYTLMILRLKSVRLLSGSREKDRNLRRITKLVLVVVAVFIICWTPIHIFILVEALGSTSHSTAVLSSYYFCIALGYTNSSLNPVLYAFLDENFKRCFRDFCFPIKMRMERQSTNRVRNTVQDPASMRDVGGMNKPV
Mu-type opioid receptor (Cavia porcellus), sequence (P97266 whole entry): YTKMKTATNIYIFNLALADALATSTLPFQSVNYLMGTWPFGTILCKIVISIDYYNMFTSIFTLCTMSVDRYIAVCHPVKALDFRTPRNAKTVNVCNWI
Delta-type opioid receptor (Mus musculus), sequence (P32300 whole entry): as the sequence (P32300 whole entry) above
Kappa-type opioid receptor (Rattus norvegicus, UniProt P34975, E297A), sequence (P34975 whole entry E297A): as the sequence (P34975 whole entry) above, with E297A counted along it
Mu-type opioid receptor, sequence (P33535 whole entry): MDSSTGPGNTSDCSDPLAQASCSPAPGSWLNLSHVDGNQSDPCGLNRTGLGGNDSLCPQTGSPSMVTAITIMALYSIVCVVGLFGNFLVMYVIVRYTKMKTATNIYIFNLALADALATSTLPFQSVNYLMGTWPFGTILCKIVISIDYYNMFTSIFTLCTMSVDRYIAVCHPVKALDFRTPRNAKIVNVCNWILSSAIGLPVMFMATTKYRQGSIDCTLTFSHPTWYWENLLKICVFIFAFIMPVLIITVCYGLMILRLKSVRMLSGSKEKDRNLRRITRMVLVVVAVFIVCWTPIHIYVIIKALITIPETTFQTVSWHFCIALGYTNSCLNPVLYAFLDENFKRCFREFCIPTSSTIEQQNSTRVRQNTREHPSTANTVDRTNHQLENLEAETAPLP

With `N=C(N)Nc1ccc2[nH]c3c(c2c1)C[C@@]1(O)[C@H]2Cc4ccc(O)c5c4[C@@]1(CCN2CC1CC1)[C@H]3O5` [GUANIDINONALTRINDOLE] the Ke [1] was 0.16 nM, the pKi [2] was 9.68 and the IC50 ratio [3] was 139.
`Oc1ccc2c3c1O[C@H]1c4[nH]c5c(c4C[C@@]4(O)[C@@H](C2)N(CC2CC2)CC[C@]314)C[C@@]1(O)[C@H]2Cc3ccc(O)c4c3[C@@]1(CCN2CC1CC1)[C@H]5O4` gave an IC50 ratio [4] of 10.4, an IC50 ratio [3] of 49.8 and an IC50 ratio [5] of 2.6.
`N=C(N)Nc1cccc2c3c([nH]c12)[C@@H]1Oc2c(O)ccc4c2[C@@]12CCN(CC1CC1)[C@H](C4)[C@]2(O)C3` was tested, and the IC50 ratio [6] was 2, the Ke [1] was 100 nM and the Ke [7] was 0.96 nM. For the same compound, the IC50 ratio [4] was 105, the pKi [8] was 7.33 and the pKi [2] was 7.49. The IC50 ratio [9] was 1.4 and the Ke [10] was 238 nM.
Compound `N=C(N)Nc1ccc2c3c([nH]c2c1)[C@@H]1Oc2c(O)ccc4c2[C@@]12CCN(CC1CC1)[C@H](C4)[C@]2(O)C3` has an IC50 ratio [4] of 0.2, a pKi [8] of 7.91 and a pKi [2] of 8.95.
Work on `N=C(N)Nc1cccc2[nH]c3c(c12)C[C@@]1(O)[C@H]2Cc4ccc(O)c5c4[C@@]1(CCN2CC1CC1)[C@H]3O5` yielded an IC50 ratio [6] of 2.3, a Ke [1] of 80 nM and a pKi [11] of less than 6.00. For the same compound, the Ke [7] was 263 nM, the IC50 ratio [4] was 1.4 and the pKi (Mu-type opioid receptor) was less than 6.00. For the same compound, the pKi [12] was less than 6.00 and the IC50 ratio [9] was 0.34.

From ChEMBL document CHEMBL1134509, “Transformation of a kappa-opioid receptor antagonist to a kappa-agonist by transfer of a guanidinium group from the 5'- to 6'-position of naltrindole” (J Med Chem, 2001)
